Source: PubChem BioAssay (several laboratories)
Only some compounds are listed: those with a hit (about 3.3% of all), similar ones and a draw of the others.
ATG4B inhibitor – blocks human ATG4B protease cleavage of LC3 substrate. Q9Y4P1. ATG4B cleavage of LC3-PLA2, NBD-HPC fluorescence, 1 h. inhibition, % at 8.33 µM. 0.51% of 340,000 active. AID 504462; in the data active means inhibition above about 40%
ABCB6 inh MLPCN – blocks the human ABCB6 transporter | Q9NP58 | K562-ABCB6 porphyrin accumulation, flow cytometry, 1 h; active compounds read low | fluorescence ratio to DMSO, % at 10 µM | 0.19% of 360,000 active | AID 602162;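 active means fluorescence ratio to DMSO below 75%, the collection mean minus 3 SD; inconclusive means too few cells collected in the well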;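 further: signal is porphyrin accumulated inside mitochondria; lower ratio means ABCB6 inhibition with less porphyrin fluorescence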
Target sequence (Q9NP58 whole entry, looked up): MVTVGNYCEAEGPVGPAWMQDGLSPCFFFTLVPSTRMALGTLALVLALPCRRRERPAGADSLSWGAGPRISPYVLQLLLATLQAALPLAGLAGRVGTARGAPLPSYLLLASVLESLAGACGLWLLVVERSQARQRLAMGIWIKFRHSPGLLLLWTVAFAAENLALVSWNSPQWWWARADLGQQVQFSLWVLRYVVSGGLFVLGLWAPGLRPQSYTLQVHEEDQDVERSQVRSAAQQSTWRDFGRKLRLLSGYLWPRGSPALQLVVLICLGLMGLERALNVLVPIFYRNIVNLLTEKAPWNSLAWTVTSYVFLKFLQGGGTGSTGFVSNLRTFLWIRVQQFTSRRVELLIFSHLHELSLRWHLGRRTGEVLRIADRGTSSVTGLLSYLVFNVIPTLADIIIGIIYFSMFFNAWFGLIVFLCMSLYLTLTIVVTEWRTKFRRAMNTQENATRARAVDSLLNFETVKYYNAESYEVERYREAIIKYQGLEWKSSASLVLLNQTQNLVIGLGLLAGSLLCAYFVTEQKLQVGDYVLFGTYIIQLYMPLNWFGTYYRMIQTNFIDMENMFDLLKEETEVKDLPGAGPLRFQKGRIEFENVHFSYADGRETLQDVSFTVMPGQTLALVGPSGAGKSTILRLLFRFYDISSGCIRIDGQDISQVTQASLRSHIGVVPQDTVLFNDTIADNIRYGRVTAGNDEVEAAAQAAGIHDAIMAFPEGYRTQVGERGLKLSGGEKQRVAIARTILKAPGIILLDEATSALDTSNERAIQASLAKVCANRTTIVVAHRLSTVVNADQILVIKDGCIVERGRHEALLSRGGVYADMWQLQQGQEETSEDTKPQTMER
Granule exo inh – lytic granule exocytosis inhibition | TALL-104 LAMP-1 surface exposure, flow cytometry; cells stimulated with thapsigargin and PMA | inhibition, % at 10 µM | 0.66% of 360,000 active | AID 651702;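 active means inhibition above about 55%, limit read from the data; inconclusive means no clear call, values can overlap the other calls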
Myeloid diff 2 – promotes myeloid progenitor differentiation; ER-HoxA9 myeloid progenitors, lysozyme-GFP differentiation, flow cytometry; calls only at 10 µM; 1% of 360,000 active;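 active means normalized GFP-positive differentiation at or above the plate's own cutoff, the solvent-only control mean plus 3 SD; inconclusive means no clear call, values can overlap the other calls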;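 further: cells exposed to compound for four days before flow analysis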
Arr AP2 block – human beta-arrestin and AP2 interaction inhibition. 0.31% of 340,000 active. inhibition, % at 10 µM. AID 504490. FITC-arrestin peptide / GST-AP2 beads, flow cytometry; AP2 beta2 appendage carries R879A mutation;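 active means inhibition above a set limit, near 3 SD of compounds lacking own fluorescence, cut at about 54% in these data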
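test system = AP2 appendage R879A on GSH beads | buffer or medium = PBS plus Tween 20 (0.05%) and BSA (0.1%) | incubation = 12 min plus 1 h, RT | detection = bead flow cytometry, FITC channel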
NRP1-CendR mod – modulators of CendR peptide binding to human neuropilin-1; inhibition, % at 25 µM; FAM-RPARPAR peptide binding to NRP-1, fluorescence polarization; 0.85% of 360,000 active; AID 602438; O14786;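 active means inhibition or corrected inhibition above about 18%, plus a signal ratio from 0.5 to 1.5, limit read from the data, passing the limit was not always enough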
Each line names hits and unclear results; the compound was inactive in the other large screens.

O=[N+]([O-])c1ccc(N/N=C/c2sc(N3CCOCC3)nc2-c2ccccc2)c(S(=O)(=O)Nc2ccc(Cl)cc2)c1	Myeloid diff 2 active
CCN(CC)S(=O)(=O)c1cc(NC(=O)COC(=O)CCC(=O)c2cccs2)ccc1C	NRP1-CendR mod 26.1
CCCCCCCCCC[N+](C)(C)CC/C=C1/c2ccccc2Sc2ccc(Cl)cc21	none
Nn1c(SCC(=O)NC2CCCCC2)nnc1-c1ccccc1F	none
Cc1ccsc1CN(C)C(=O)c1cc(S(=O)(=O)N2CCOCC2)ccc1N1CCCC1	none
O=C(CSc1ccccc1[N+](=O)[O-])NC1CCS(=O)(=O)C1 (stereo unspecified)	none
CCOc1ccc(NC(=O)COC(=O)CSCC(=O)Nc2ccc(C)cc2C)cc1	none
Cc1ccc(S(=O)(=O)N(C)C)cc1NC(=O)COC(=O)c1ccc2c(c1)OCO2	NRP1-CendR mod 37
COc1ccc(/C=C/C=C2\NC(=S)NC2=O)cc1	Granule exo inh 58, Myeloid diff 2 active
COc1ccc(S(=O)(=O)N2CCCCCC2)cc1NC(=O)c1ccccc1	none
CC(Sc1nc2ccccc2c(=O)n1CCCN1CCOCC1)C(=O)N1CCc2ccccc21 (stereo unspecified)	none
O=C(NCc1cccnc1)/C(=C/c1ccc(-c2cccc(C(F)(F)F)c2)o1)NC(=O)c1ccccc1	none
CC1=CC(C)(C)NC(=S)N1c1ccc(N(C)C)cc1	Myeloid diff 2 inconclusive, NRP1-CendR mod 24
CCOc1ccc(N(C)c2ccc(/C=C3/SC(=S)NC3=O)cc2)cc1	none
O=C(NCc1ccccc1)C(C1CC1)n1c(=O)c(-c2cc3ccccc3[nH]2)nc2ccccc21 (stereo unspecified)	none (no result: ATG4B inhibitor, ABCB6 inh MLPCN, Arr AP2 block)
Cc1c(C(=O)N(C)Cc2ccccc2)oc2ccc(S(=O)(=O)N3CCCC3)cc12	NRP1-CendR mod 25
Cc1cccc(NNC(=O)C2CCC2)c1	none
O=C1C=C(c2ccccc2)C(=O)N1Nc1ccccc1	Granule exo inh 59
Cc1ccc(C(=O)Cn2c(=N)n(N)c3ccccc32)cc1	none
CCCCOc1cc(C)nc(NCc2ccccc2)n1	none
Cc1cc(N/N=C/c2ccccc2O)c2ccccc2n1	Granule exo inh 76
CN(C)c1ccc(/C=C(\C#N)C(=O)Nc2nc3c(s2)CCN(Cc2ccccc2)C3)cc1	Myeloid diff 2 active
CC1CCCC(NC(=O)CSc2ccc(F)cc2)C1C (stereo unspecified)	none
CCN(CC)c1ccc(/C=C(\C#N)C(N)=S)cc1	Myeloid diff 2 active
CC(C)CCn1c(CN2CCN(c3cccc(Cl)c3)CC2)nc2c1c(=O)n(C)c(=O)n2C	Myeloid diff 2 active
CC1OC(OCC2OC(Oc3c(-c4ccc(O)cc4)oc4cc(O)cc(O)c4c3=O)C(O)C(O)C2O)C(O)C(O)C1O (stereo unspecified)	NRP1-CendR mod 21.6
N#CCCN(C(=O)Nc1ccccc1)c1ccccc1	NRP1-CendR mod 28.0
COc1cc(/C=C(\C#N)c2nc3ccccc3o2)ccc1O	Myeloid diff 2 active
COC(=O)[C@@]12CCCCN1[C@H](c1ccc(-c3ccc(OC)cc3)cc1)[C@@H]1C(=O)N(C)C(=O)[C@@H]12	none
COCCCNc1nc2ccccc2[nH]c1=O	none
COc1ccc(-[n+]2c(C)cc(/C=C3\Sc4ccccc4N3C)cc2C)cc1	Granule exo inh 61 (no result: ATG4B inhibitor, Myeloid diff 2, Arr AP2 block)
COc1ccc(Br)cc1CN(C)C(=O)c1ccncc1	none
COc1ccc(NC(=O)N2CCCC2C(=O)NCc2cccs2)cc1 (stereo unspecified)	none
COc1cccc(/C=C2\C(=O)C(=O)c3ccccc32)c1	Myeloid diff 2 active
CC1=Nc2cccc3cccc(c23)N1	Myeloid diff 2 active
O=C(OCc1cn([C@@H]2C[C@H](c3ccccc3)N(C(=O)C3CCCCC3)C[C@H]2O)nn1)c1ccccc1	none (no result: ATG4B inhibitor, Arr AP2 block)
Cc1cccc(CSc2nnc(-c3cnccn3)n2C)c1	NRP1-CendR mod 38
CC1(C)CC(=O)C(=Cc2cn(CCC#N)nc2-c2ccc(F)cc2)C(=O)C1	none
C#CCOCCOCCOCCNc1nc(N2CCN(C(=O)CCCCCCCCCCNC(=O)[C@H](CCCCN)n3cc(CCO)nn3)CC2)nc(N2CCN(C(=O)CCCCCCCCCCNC(=O)[C@H](CCCN=C(N)N)n3cc(C[C@@H](C)CC)nn3)CC2)n1	ATG4B inhibitor 70
Cc1ccc2oc(-c3ccc(NC(=O)c4ccncc4)cc3O)nc2c1	Myeloid diff 2 active
O=C(NC(=S)NNC(=O)c1cnccn1)c1ccc(Cl)cc1	Myeloid diff 2 active
O=C(Nc1ccccc1N1CCCC1)c1cccc(F)c1	none
CCc1nnc(NS(=O)(=O)c2ccc(NC(=O)c3cccc(OC)c3)cc2)s1	none
